Among the data in ChEMBL document CHEMBL3352437, “Novel 3,5-bis(arylidene)-4-oxo-1-piperidinyl dimers: structure-activity relationships and potent antileukemic and antilymphoma cytotoxicity” (Eur J Med Chem, 2014) are IC50 values, retold here.

Each structure is given as a SMILES string. Some results are limits rather than exact numbers.

System in the first assay: not listed separately
Briefly: Cytotoxicity against human HCT15 cells assessed as inhibition of tumor growth after 24 hrs. It is filed as functional, cell-based. The settings on record: HCT-15, 24 h.
`O=C1/C(=C/c2ccccc2)CN(C(=O)C(=O)N2C/C(=C\c3ccccc3)C(=O)/C(=C/c3ccccc3)C2)C/C1=C\c1ccccc1`: the half-inhibitory concentration (IC50) was found to be 0.3 µM.

Another assay relates to HeLa. The experiment in a line: Antiproliferative activity against human HeLa cells after 72 hrs by coulter counting analysis. The class given is functional, cell-based.
Conditions: not given
In outline: (§1)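 Cells exposed to a range of concentrations in RPMI 1640 at 37°C for 72 h. Surviving cells counted by Coulter counter. IC50 taken from concentration-response curves, mean ± SD of at least three independent experiments.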
`COc1cc(/C=C/C(=O)CC(=O)/C=C/c2ccc(O)c(OC)c2)ccc1O` [CURCUMIN] showed a 50% inhibitory concentration (IC50) of 21.2 µM.
`O=C1/C(=C/c2ccccc2)CN(C(=O)C(=O)N2C/C(=C\c3ccccc3)C(=O)/C(=C/c3ccccc3)C2)C/C1=C\c1ccccc1` had an IC50 of 1 µM.
With `CN(C)c1ccc(/C=C2\CN(C(=O)C(=O)N3C/C(=C\c4ccc(N(C)C)cc4)C(=O)/C(=C/c4ccc(N(C)C)cc4)C3)C/C(=C\c3ccc(N(C)C)cc3)C2=O)cc1`, the half-maximal inhibitory concentration (IC50) is greater than 500 µM.
The compound `O=C1/C(=C\c2ccc(Cl)c(Cl)c2)CN(C(=O)CC(=O)N2C/C(=C\c3ccc(Cl)c(Cl)c3)C(=O)/C(=C/c3ccc(Cl)c(Cl)c3)C2)C/C1=C\c1ccc(Cl)c(Cl)c1` gave a concentration for half-maximal inhibition (IC50) of 39.8 µM.
For `COc1ccc(/C=C2/CN(C(=O)CC(=O)N3C/C(=C\c4ccc(OC)cc4)C(=O)/C(=C/c4ccc(OC)cc4)C3)C/C(=C\c3ccc(OC)cc3)C2=O)cc1`, half-maximal inhibition (IC50) was put at 219 µM.

The test system of another assay is CCRF-CEM. The experiment in a line: Antiproliferative activity against human CEM cells after 72 hrs by coulter counting analysis. The class given is functional, cell-based.
Conditions: not given
In outline: as §1
The compound `COc1cc(/C=C/C(=O)CC(=O)/C=C/c2ccc(O)c(OC)c2)ccc1O` [CURCUMIN] returned a 50% inhibitory concentration (IC50) of 8.16 µM.
Compound `O=C1/C(=C/c2ccccc2)CN(C(=O)C(=O)N2C/C(=C\c3ccccc3)C(=O)/C(=C/c3ccccc3)C2)C/C1=C\c1ccccc1` came in with an IC50 of 0.75 µM.
Consider `CN(C)c1ccc(/C=C2\CN(C(=O)C(=O)N3C/C(=C\c4ccc(N(C)C)cc4)C(=O)/C(=C/c4ccc(N(C)C)cc4)C3)C/C(=C\c3ccc(N(C)C)cc3)C2=O)cc1`, for which half-maximal inhibition (IC50) required 276 µM.
Compound `O=C1/C(=C\c2ccc(Cl)c(Cl)c2)CN(C(=O)CC(=O)N2C/C(=C\c3ccc(Cl)c(Cl)c3)C(=O)/C(=C/c3ccc(Cl)c(Cl)c3)C2)C/C1=C\c1ccc(Cl)c(Cl)c1` had an IC50 of 49.9 µM.
For `COc1ccc(/C=C2/CN(C(=O)CC(=O)N3C/C(=C\c4ccc(OC)cc4)C(=O)/C(=C/c4ccc(OC)cc4)C3)C/C(=C\c3ccc(OC)cc3)C2=O)cc1`, the half-maximal inhibitory concentration (IC50) was found to be 369 µM.

System in the next assay: not listed separately
Briefly: Cytotoxicity against human NCI60 cells assessed as inhibition of tumor growth after 24 hrs. The class given is functional, cell-based. As to conditions: NCI60, 24 h.
For the compound `O=C1/C(=C/c2ccccc2)CN(C(=O)C(=O)N2C/C(=C\c3ccccc3)C(=O)/C(=C/c3ccccc3)C2)C/C1=C\c1ccccc1`, the 50% inhibitory concentration (IC50) is 0.31 µM.
`O=c1[nH]cc(F)c(=O)[nH]1` [FLUOROURACIL]: the IC50 was found to be 29.5 µM.

A further assay deals with SR. The experiment in a line: Antileukemic activity against human SR cells assessed as inhibition of tumor growth after 24 hrs. The class given is functional, cell-based.
Conditions: not given
As to `O=C1/C(=C/c2ccccc2)CN(C(=O)C(=O)N2C/C(=C\c3ccccc3)C(=O)/C(=C/c3ccccc3)C2)C/C1=C\c1ccccc1`, the half-maximal inhibitory concentration (IC50) stood at 0.02 µM.

System in a further assay: not listed separately
Briefly: Antiproliferative activity against human Molt4/C8 cells after 72 hrs by coulter counting analysis. As to conditions: MOLT-4, 72 h. It is filed as functional, cell-based. The procedure, abridged: as §1
Compound `COc1cc(/C=C/C(=O)CC(=O)/C=C/c2ccc(O)c(OC)c2)ccc1O` [CURCUMIN] registered an IC50 of 6.46 µM.
On the same count and under the same terms, the figure for `O=C1/C(=C/c2ccccc2)CN(C(=O)C(=O)N2C/C(=C\c3ccccc3)C(=O)/C(=C/c3ccccc3)C2)C/C1=C\c1ccccc1` is 0.462 µM.
The compound `CN(C)c1ccc(/C=C2\CN(C(=O)C(=O)N3C/C(=C\c4ccc(N(C)C)cc4)C(=O)/C(=C/c4ccc(N(C)C)cc4)C3)C/C(=C\c3ccc(N(C)C)cc3)C2=O)cc1` gave an IC50 of 437 µM.
As for `O=C1/C(=C\c2ccc(Cl)c(Cl)c2)CN(C(=O)CC(=O)N2C/C(=C\c3ccc(Cl)c(Cl)c3)C(=O)/C(=C/c3ccc(Cl)c(Cl)c3)C2)C/C1=C\c1ccc(Cl)c(Cl)c1`, the IC50 came to 23.5 µM.
The same measure, in the same setting: the figure for `COc1ccc(/C=C2/CN(C(=O)CC(=O)N3C/C(=C\c4ccc(OC)cc4)C(=O)/C(=C/c4ccc(OC)cc4)C3)C/C(=C\c3ccc(OC)cc3)C2=O)cc1` is 449 µM.

System in another assay: not listed separately
Briefly: Antileukemic activity against human RPMI8226 cells assessed as inhibition of tumor growth after 24 hrs. The class given is functional, cell-based. The settings on record: rpmi-8226.
Turning to `O=C1/C(=C/c2ccccc2)CN(C(=O)C(=O)N2C/C(=C\c3ccccc3)C(=O)/C(=C/c3ccccc3)C2)C/C1=C\c1ccccc1`, the IC50 amounted to 0.03 µM.
Still for that read-out and setting: then `O=c1[nH]cc(F)c(=O)[nH]1` [FLUOROURACIL], with 3.55 µM.

In another assay the test system is L1210. Briefly: Antiproliferative activity against mouse L1210 cells after 72 hrs by coulter counting analysis. The class given is functional, cell-based. The settings on record: L1210, 72 h.
Regarding `COc1cc(/C=C/C(=O)CC(=O)/C=C/c2ccc(O)c(OC)c2)ccc1O` [CURCUMIN], inhibition was half-maximal at 15.1 µM (IC50).
`O=C1/C(=C/c2ccccc2)CN(C(=O)C(=O)N2C/C(=C\c3ccccc3)C(=O)/C(=C/c3ccccc3)C2)C/C1=C\c1ccccc1` yielded an IC50 of 4.46 µM.
Compound `CN(C)c1ccc(/C=C2\CN(C(=O)C(=O)N3C/C(=C\c4ccc(N(C)C)cc4)C(=O)/C(=C/c4ccc(N(C)C)cc4)C3)C/C(=C\c3ccc(N(C)C)cc3)C2=O)cc1` yielded a 50% inhibitory concentration (IC50) of 297 µM.
In the case of `O=C1/C(=C\c2ccc(Cl)c(Cl)c2)CN(C(=O)CC(=O)N2C/C(=C\c3ccc(Cl)c(Cl)c3)C(=O)/C(=C/c3ccc(Cl)c(Cl)c3)C2)C/C1=C\c1ccc(Cl)c(Cl)c1`, the midpoint of inhibition, the IC50, lay at 30.4 µM.
As to `COc1ccc(/C=C2/CN(C(=O)CC(=O)N3C/C(=C\c4ccc(OC)cc4)C(=O)/C(=C/c4ccc(OC)cc4)C3)C/C(=C\c3ccc(OC)cc3)C2=O)cc1`, the IC50 was greater than 500 µM.
